Consider 20 compounds from ChEMBL document CHEMBL3425411, “Synthesis of β-Carboline-Based N-Heterocyclic Carbenes and Their Antiproliferative and Antimetastatic Activities against Human Breast Cancer Cells” (J Med Chem, 2015).

What all share (assay type): functional, cell-based
The subject of one experiment is MDA-MB-468. Put plainly: Cytotoxicity against human MDA-MB-468 cells assessed as growth inhibition after 24 to 72 hrs by MTT assay. The method in brief: (§1)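 About 5000 cells/well were grown 24 h in RPMI-1640 with 10% FBS, then given fresh medium with compound at various concentrations (from 10 mM DMSO stocks) for 24, 48 and 72 h. MTT (5 mg/mL stock) was added for 2 h and formazan dissolved in DMSO. Absorbance was read at 595 nm and expressed as percent proliferation versus DMSO control.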
For orientation: Tetrazolium dyes change colour on reduction, which living cells bring about.

For another experiment, the system named is MDA-MB-231. The experiment can be described thus: Cytotoxicity against human MDA-MB-231 cells assessed as growth inhibition after 24 to 72 hrs by MTT assay. The method, boiled down:
as §1

The next experiment concerns MCF7. Put plainly: Cytotoxicity against human MCF7 cells assessed as growth inhibition after 24 to 72 hrs by MTT assay. The method, boiled down:
as §1

Experiment [1] is described as follows: Cytotoxicity against human H1299 cells assessed as growth inhibition after 24 to 72 hrs by MTT assay. The note with it: NCI-H1299. The method, boiled down:
as §1

As a reminder, the IC50 is the point on the concentration scale where inhibition reaches its midpoint. With `COC(=O)c1cc2c3ccccc3[nH]c2c2cn(C34CC5CC(CC(C5)C3)C4)c[n+]12`, the half-inhibitory concentration (IC50) (in the experiment on MDA-MB-468; in the experiment on MDA-MB-231; in the experiment with MCF7; in experiment [1]) was > 30 µM each time.

For `COC(=O)c1cc2c3ccccc3[nH]c2c2cn(-c3ccccc3Br)c[n+]12`, the IC50 was 11 µM in the experiment with MDA-MB-468, 20.7 µM in the experiment with MDA-MB-231, > 30 µM with MCF7 and > 30 µM in experiment [1].

As to `COC(=O)c1cc2c3ccccc3n(Cc3cc(OC)c(OC)c(OC)c3)c2c2cn(-c3ccc(Cl)cc3)c[n+]12`, the IC50 (in the experiment on MDA-MB-468; with MDA-MB-231; in the experiment on MCF7; in experiment [1]) was > 30 µM each time.

With `COC(=O)c1cc2c3ccccc3[nH]c2c2cn(-c3ccc(OC)c(OC)c3)c[n+]12`, the IC50 in the experiment on MDA-MB-468 is 11.5 µM; with MDA-MB-231, 29.9 µM; with MCF7, > 30 µM; in experiment [1], 16.4 µM.

`COC(=O)c1cc2c3ccccc3[nH]c2c2cn(-c3ccccc3)c[n+]12`: the IC50 in the experiment on MDA-MB-468 was 5.82 µM; in the experiment with MDA-MB-231, > 30 µM; in the experiment with MCF7, > 30 µM; in experiment [1], 8.87 µM.

For `COC(=O)c1cc2c3ccccc3[nH]c2c2cn(-c3ccc(Cl)cc3C)c[n+]12`, the IC50 is 20.2 µM with MDA-MB-468, 23.4 µM with MDA-MB-231, > 30 µM in the experiment with MCF7 and > 30 µM in experiment [1].

Regarding `COC(=O)c1cc2c3ccccc3[nH]c2c2cn(-c3cccc(Br)c3)c[n+]12`, the IC50 in the experiment with MDA-MB-468 is 15.1 µM; in the experiment on MDA-MB-231, 17.9 µM; in the experiment with MCF7, > 30 µM; in experiment [1] it was 26.9 µM.

For `COC(=O)c1cc2c3ccccc3[nH]c2c2cn(Cc3ccc(C)cc3)c[n+]12`, the half-inhibitory concentration (IC50) in the experiment on MDA-MB-468 is > 30 µM; with MDA-MB-231 it was 11.2 µM; in the experiment on MCF7 it was > 30 µM; in experiment [1], > 30 µM.

Consider `C=CCn1cc2c3[nH]c4ccccc4c3cc(C(=O)OC)[n+]2c1`, for which the IC50 with MDA-MB-468 is > 30 µM; in the experiment on MDA-MB-231, 23 µM; in the experiment on MCF7 it was > 30 µM; in experiment [1], > 30 µM.

Consider `COC(=O)c1cc2c3ccccc3[nH]c2c2cn(CCc3ccccc3)c[n+]12`, for which the IC50 (in the experiment on MDA-MB-468; in the experiment on MDA-MB-231; with MCF7; in experiment [1]) was > 30 µM in each case.

`COC(=O)c1cc2c3ccccc3[nH]c2c2cn(-c3ccc(C)cc3Cl)c[n+]12`: the IC50 in the experiment on MDA-MB-468 is > 30 µM; in the experiment on MDA-MB-231 it was 14 µM; in the experiment with MCF7, > 30 µM; in experiment [1], > 30 µM.

For `COC(=O)c1cc2c3ccccc3[nH]c2c2cn(-c3ccccc3I)c[n+]12`, the IC50 was 8.02 µM with MDA-MB-468, 7.8 µM in the experiment with MDA-MB-231, 5.96 µM with MCF7 and 6.46 µM in experiment [1].

With `COC(=O)c1cc2c3ccccc3[nH]c2c2cn(-c3ccc(Cl)cc3)c[n+]12`, the IC50 in the experiment with MDA-MB-468 was determined as 10.2 µM; with MDA-MB-231 it was 9.38 µM; with MCF7, 25.7 µM; in experiment [1], 15.4 µM.

Consider `CCN(CC)CCn1cc2c3[nH]c4ccccc4c3cc(C(=O)OC)[n+]2c1`, for which the IC50 (in the experiment on MDA-MB-468; in the experiment on MDA-MB-231; in the experiment on MCF7; in experiment [1]) was > 30 µM in each case.

As for `COC(=O)c1cc2c3ccccc3[nH]c2c2cn(-c3cccc(C(F)(F)F)c3)c[n+]12`, the IC50 in the experiment on MDA-MB-468 was 10.5 µM; with MDA-MB-231, 14.6 µM; in the experiment on MCF7 it was > 30 µM; in experiment [1], 10.9 µM.

For `COC(=O)c1cc2c3ccccc3[nH]c2c2cn(Cc3ccc(F)cc3)c[n+]12`, the concentration for half-maximal inhibition (IC50) is > 30 µM in the experiment on MDA-MB-468, 12.8 µM with MDA-MB-231, > 30 µM in the experiment on MCF7 and > 30 µM in experiment [1].

With `COC(=O)c1cc2c3ccccc3[nH]c2c2cn(-c3ccc(F)cc3Br)c[n+]12`, the IC50 with MDA-MB-468 was found to be 9.51 µM; in the experiment on MDA-MB-231, 10.8 µM; in the experiment on MCF7, 13.3 µM; in experiment [1] it was 16.4 µM.

Take `COC(=O)c1cc2c3ccccc3[nH]c2c2cn(C3CCCCC3)c[n+]12`: the IC50 is 18.2 µM in the experiment on MDA-MB-468, > 30 µM in the experiment with MDA-MB-231, > 30 µM in the experiment with MCF7 and > 30 µM in experiment [1].

On to `COC(=O)c1cc2c3ccccc3[nH]c2c2cn(Cc3ccccc3)c[n+]12`, for which the IC50 in the experiment on MDA-MB-468 was > 9.27 µM; in the experiment on MDA-MB-231, 11.8 µM; with MCF7, 6.26 µM; in experiment [1] it was 23.7 µM.

As for `COC(=O)c1cc2c3ccccc3[nH]c2c2cn(C3CC3)c[n+]12`, the IC50 (with MDA-MB-468; with MDA-MB-231; in the experiment with MCF7; in experiment [1]) was > 30 µM each time.
